From ChEMBL document CHEMBL4196197, “Irilone from Red Clover ( Trifolium pratense) Potentiates Progesterone Signaling” (J Nat Prod, 2018) come the findings set out here.

Series [1] concerns the target T1, Progesterone receptor (Homo sapiens) (UniProt P06401).
T1 sequence (whole entry): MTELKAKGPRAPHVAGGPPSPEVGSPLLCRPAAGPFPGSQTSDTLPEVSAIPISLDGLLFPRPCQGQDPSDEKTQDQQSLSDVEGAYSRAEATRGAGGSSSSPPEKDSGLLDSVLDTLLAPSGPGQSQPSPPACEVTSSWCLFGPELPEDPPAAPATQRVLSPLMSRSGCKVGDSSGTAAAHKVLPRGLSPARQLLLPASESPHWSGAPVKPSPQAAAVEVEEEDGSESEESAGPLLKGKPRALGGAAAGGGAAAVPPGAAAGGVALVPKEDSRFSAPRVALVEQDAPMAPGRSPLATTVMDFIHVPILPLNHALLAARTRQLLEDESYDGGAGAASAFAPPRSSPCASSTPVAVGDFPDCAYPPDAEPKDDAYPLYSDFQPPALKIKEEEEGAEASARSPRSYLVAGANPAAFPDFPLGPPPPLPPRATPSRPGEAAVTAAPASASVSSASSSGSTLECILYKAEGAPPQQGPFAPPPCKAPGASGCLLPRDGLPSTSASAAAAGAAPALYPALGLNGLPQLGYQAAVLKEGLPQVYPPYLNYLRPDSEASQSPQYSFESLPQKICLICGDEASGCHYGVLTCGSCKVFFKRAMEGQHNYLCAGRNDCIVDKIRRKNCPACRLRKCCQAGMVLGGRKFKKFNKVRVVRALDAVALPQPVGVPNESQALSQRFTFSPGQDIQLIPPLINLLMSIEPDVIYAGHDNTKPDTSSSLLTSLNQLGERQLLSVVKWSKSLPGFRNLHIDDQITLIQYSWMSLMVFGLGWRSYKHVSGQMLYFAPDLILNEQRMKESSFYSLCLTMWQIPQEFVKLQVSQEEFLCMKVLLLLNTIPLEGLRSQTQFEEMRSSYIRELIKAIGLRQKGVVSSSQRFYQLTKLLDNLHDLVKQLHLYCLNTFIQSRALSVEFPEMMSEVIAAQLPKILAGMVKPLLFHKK
The series is described as follows: Agonist activity at PR-b (unknown origin) expressed in Ishikawa cells assessed as increase in PRE activity at 50 uM after 24 hrs by luciferase reporter gene based luminescence assay (reference value: 25.7). The class given is cell-based. Summed up: (§1)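 Ishikawa cells stably expressing CMV-driven PR-B, kept in phenol red-free DMEM/F12 with 5% charcoal-stripped FBS plus G418/hygromycin. Seeded 40,000/well in steroid-free medium. Next day transfected with PRE/Luc plus CMV-β-galactosidase (LT1). Compounds were added without progesterone for 24 h, then lysed and frozen at −80 °C. Luciferase (mean of first six RLU reads) normalized to β-gal, then to DMSO control, n≥3.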
Background: A reporter such as luciferase makes a cellular process visible.

Series [2] concerns the target T1, Progesterone receptor (Homo sapiens). The series is described as follows: Agonist activity at PR-b (unknown origin) expressed in Ishikawa cells assessed as increase in progesterone-induced PRE activity at 50 uM after 24 hrs by luciferase reporter gene based luminescence assay relative to control. The format is cell-based. The gist of the method: (§2)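 PRE/Luc transactivation in Ishikawa cells stably expressing PR-B under CMV, seeded 40,000/well in steroid-free phenol red-free medium with charcoal-stripped FBS. Next day co-transfected with PRE/Luc and CMV-β-galactosidase. Compounds were given together with 100 nM progesterone for 24 h. Luciferase, averaged over the first six RLU reads, normalized to β-gal and then to control; n≥3.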

Series [3] concerns PEO1. The series is described as follows: Antiproliferative activity against human PEO1 cells at 25 to 50 uM after 5 days by SRB assay. The class given is functional, cell-based. The gist of the method: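 SRB growth assay in PEO1 cells: 1,000 cells/well in steroid-free medium, day-0 plate TCA-fixed 2 h after seeding. Compound was given together with 100 nM progesterone for five days, then cells TCA-fixed, SRB-stained, dye solubilized in 10 mM Tris, absorbance at 505 nm. Day-5 values normalized to day 0; n≥3.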
Background: In SRB staining, fixed cells bind dye roughly in proportion to their protein.

The target in the next series is T2, Progesterone receptor (Homo sapiens, UniProt P06401).
T2 sequence (P06401 whole entry): T1 sequence (whole entry)
Nature of the series: Induction of PR-b degradation in human Ishikawa cells up to 50 uM after 24 hrs by Western blot analysis. The class given is cell-based. The gist of the method: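 Ishikawa PR-B cells in steroid-free medium treated with 0, 25 or 50 μM for 24 h. RIPA lysates with protease/phosphatase inhibitors, 25 μg protein by SDS-PAGE onto nitrocellulose. Blocked in 5% milk, probed overnight with anti-PR (H-190, 1:500) and β-actin (1:1000), anti-rabbit secondary, chemiluminescent detection.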
In general terms: A western blot detects proteins with antibodies after separation by electrophoresis.

For series [4], the system named is PEO1. Nature of the series: Antiproliferative activity against human PEO1 cells at 1 to 50 uM after 5 days by SRB assay. The class given is functional, cell-based. Summed up: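 PEO1 cells (RPMI, 10% FBS, glutamine, pyruvate) seeded at 1,000/well in steroid-free medium, one plate fixed at 2 h as day 0. Compounds at 1–50 μM, alone without progesterone, for 5 days. Fixed with 20% TCA at 4 °C, stained with 0.4% SRB in 1% acetic acid, dissolved in 10 mM Tris, A505. Day 5 normalized to day 0; n≥3.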

Series [5] deals with T1, Progesterone receptor (Homo sapiens). The series is described as follows: Agonist activity at PR-b (unknown origin) expressed in Ishikawa cells assessed as increase in progesterone-induced PRE activity at 25 uM after 24 hrs by luciferase reporter gene based luminescence assay relative to control. The format is cell-based. The gist of the method:
as §2

The target is the same in series [6]. Nature of the series: Agonist activity at PR-b (unknown origin) expressed in Ishikawa cells assessed as increase in PRE activity at 1 to 50 uM after 24 hrs in absence of progesterone by luciferase reporter gene based luminescence assay. The class given is cell-based. The gist of the method:
as §1

In series [7] the test system is PEO1. Nature of the series: Antiproliferative activity against human PEO1 cells at 0.001 to 10 uM after 5 days by SRB assay. The format is functional, cell-based. The gist of the method:
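PEO1 cells kept in RPMI with 2 mM glutamine, 2 mM sodium pyruvate and 10% FBS; seeded at 1,000 cells/well in steroid-free medium. A day-0 plate was fixed with 20% TCA 2 h after seeding; the second plate was treated for 5 days, then fixed. SRB stain (0.4% in 1% acetic acid), dissolved in 10 mM Tris, A505; day 5 normalized to day 0; n≥3.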

The target in series [8] is T1, Progesterone receptor (Homo sapiens). Nature of the series: Agonist activity at PR-b (unknown origin) expressed in Ishikawa cells assessed as increase in progesterone-induced PRE activity at 1 uM after 24 hrs by luciferase reporter gene based luminescence assay. The format is cell-based. The gist of the method: as §2
Series [9] has the same target. The series is described as follows: Antagonist activity at PR-b (unknown origin) expressed in Ishikawa cells assessed as inhibition of progesterone-induced PRE activity at >= 25 uM after 24 hrs by luciferase reporter gene based luminescence assay. The class given is cell-based. Summed up:
as §2

For series [10] the target is unchanged. Nature of the series: Antagonist activity at PR-b (unknown origin) expressed in Ishikawa cells assessed as inhibition of basal PRE activity at 50 uM after 24 hrs in absence of progesterone by luciferase reporter gene based luminescence assay. The format is cell-based. Summed up:
as §1

The target is the same in series [11]. Nature of the series: Agonist activity at PR-b (unknown origin) expressed in Ishikawa cells assessed as increase in PRE activity at 1 uM after 24 hrs in absence of progesterone by luciferase reporter gene based luminescence assay. The format is cell-based. Summed up: as §1
For series [12] the target is unchanged. The series is described as follows: Antagonist activity at PR-b (unknown origin) expressed in Ishikawa cells assessed as inhibition of progesterone-induced PRE activity at 50 uM after 24 hrs by luciferase reporter gene based luminescence assay. The format is cell-based. Summed up: as §2
Series [13] shares this target. The series is described as follows: Antagonist activity at PR-b (unknown origin) expressed in Ishikawa cells assessed as inhibition of basal PRE activity at 25 to 50 uM after 24 hrs in absence of progesterone by luciferase reporter gene based luminescence assay. The class given is cell-based. The gist of the method:
as §1

Active and inactive are the calls of the source. The calls are words filed in the database; no cut-off is given here.

As for `O=c1c(-c2ccc(O)cc2)coc2cc3c(c(O)c12)OCO3`, in series [1], the fold change (FC) is 48.4. For the same compound, the Activity in [2] is 151%; at Progesterone receptor, “Not Active”; in [5] it was 138%. The result in the series with PEO1 [3] was Active. Further, the outcome (in the series with PEO1 [4]; in series [6]) was inactive.

`CC(=O)[C@H]1CC[C@H]2[C@@H]3CCC4=CC(=O)CC[C@]4(C)[C@H]3CC[C@]12C`: the result in the series on PEO1 [7] was inactive.

In general, inhibition refers to the relative decrease from the control value, in per cent. In the case of `COc1ccc(-c2coc3cc(O)cc(O)c3c2=O)cc1` [BIOCHANIN], in [8], the outcome was Active. For the same compound, the inhibition entry in series [9] and in series [10] was “Active” each time. Besides, the values for the Activity entry (at Progesterone receptor; in [11]) were “Not Active” and 55%, respectively. In addition, in [12], the inhibition is greater than 90%.

Consider `COc1ccc(-c2coc3cc(O)ccc3c2=O)cc1` [FORMONONETIN], for which the Activity in series [8] is 57%; on Progesterone receptor, “Not Active”. Moreover, the inhibition result in [9] and in series [10] was “Active” in each case. Moreover, the inhibition in series [12] is greater than 90%.

As to `COc1cc(O)c2c(=O)c(-c3ccc(O)cc3)coc2c1` [PRUNETIN], the inhibition entry in series [13] and in series [9] was “Active” throughout. For the same compound, the Activity result on Progesterone receptor is “Not Active”. Also, the inhibition in [12] was greater than 90%.
